Source: ChEMBL document CHEMBL3525963, “Tissue distribution and elimination of [14C]apixaban in rats” (Drug Metab Dispos, 2011)

Experiments:
Design in all cases: dose 5 mg/kg, dosed compound name [14C]-apixaban, route oral
Settings in all cases: in vivo
[1] = system: Pancreas; assay: Biodistribution in male Sprague-Dawley rat pancreas at 5 mg/kg, po administered as single dose measured after 0.5 hrs; assay type: ADME, organism-based
How it was run: (§1)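 [14C]apixaban (1.0 mg/mL, 20 μCi/mL) in 0.5% Tween 80 in Labrafil, given by oral gavage at 100 μCi/kg to male rats (225-252 g) fasted overnight through 4 h post-dose. One rat per time point. Carcasses frozen in hexane/dry ice and cut into 40 µm sagittal sections. QWBA read on phosphor plates against [14C]glucose standards, reported as µg eq/g. LLOQ 0.037 µg eq/g.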

[2] = system: Spleen; assay: Biodistribution in male Sprague-Dawley rat spleen at 5 mg/kg, po administered as single dose measured after 72 hrs; assay type: ADME, organism-based
How it was run: (§2)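 Fasted male SD rats (225-252 g) each received one oral gavage dose of [14C]apixaban, 5 mg/kg (100 μCi/kg), in 0.5% Tween 80/Labrafil vehicle. One rat was killed per time point, from 0.5 to 168 h. Frozen carcasses were cut into 40 µm sagittal whole-body sections and read by QWBA phosphor imaging against [14C]glucose calibrants. Results are in µg apixaban eq/g; BLQ <0.037 µg eq/g.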

[3] = system: Thymus; assay: Biodistribution in male Sprague-Dawley rat thymus at 5 mg/kg, po administered as single dose measured after 8 hrs; assay type: ADME, organism-based
[4] = system: Brain; assay: Biodistribution in male Sprague-Dawley rat brain at 5 mg/kg, po administered as single dose measured after 24 hrs; assay type: ADME, organism-based
[5] = system: Heart; assay: Biodistribution in male Sprague-Dawley rat heart at 5 mg/kg, po administered as single dose measured after 72 hrs; assay type: ADME, organism-based; how it was run: as §2
[6] = system: Lung; assay: Biodistribution in male Sprague-Dawley rat lung at 5 mg/kg, po administered as single dose measured after 1 hr; assay type: ADME, organism-based; how it was run: as §1
[7] = system: Rattus norvegicus; assay: Biodistribution in male Sprague-Dawley rat bone marrow at 5 mg/kg, po administered as single dose measured after 4 hrs; assay type: ADME, organism-based
How it was run: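 Fasted male rats, 225-252 g, received [14C]apixaban by single oral gavage at 100 μCi/kg in 0.5% Tween 80/Labrafil. One rat was killed per time point and the carcass frozen. Tissue radioactivity was quantified by QWBA (40 µm sagittal sections, phosphor plate, [14C]glucose calibration) as µg eq apixaban/g, with LLOQ 0.037 μg eq/g.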

[8] = system: Spleen; assay: Biodistribution in male Sprague-Dawley rat spleen at 5 mg/kg, po administered as single dose measured after 4 hrs; assay type: ADME, organism-based; how it was run: as §1
[9] = system: Rattus norvegicus; assay: Biodistribution in pregnant Sprague-Dawley rat kidney cortex at 5 mg/kg, po administered as single dose measured after 8 hrs; assay type: ADME, organism-based
[10] = system: Liver; assay: Biodistribution in pregnant Sprague-Dawley rat liver at 5 mg/kg, po administered as single dose measured after 8 hrs; assay type: ADME, organism-based
[11] = system: Harderian gland; assay: Biodistribution in pregnant Sprague-Dawley rat harderian gland at 5 mg/kg, po administered as single dose measured after 24 hrs; assay type: ADME, organism-based
How it was run: (§3)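 Fasted pregnant SD rats (n=6, 270-319 g) each received one oral gavage dose of [14C]apixaban, 5 mg/kg (100 μCi/kg), in 0.5% Tween 80/Labrafil. One rat was killed at each of 0.5, 1, 4, 8, 24 and 48 h. Carcasses were frozen in hexane/dry ice, cut into 40 µm sagittal sections, exposed to phosphor plates and quantified against [14C]glucose standards as µg eq/g. LLOQ was 0.037 µg eq/g.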

[12] = system: Rattus norvegicus; assay: Biodistribution in pregnant Sprague-Dawley rat pituitary gland at 5 mg/kg, po administered as single dose measured after 24 hrs; assay type: ADME, organism-based
How it was run: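 Pregnant SD rats (270-319 g) were fasted overnight and given one oral gavage of 5 mg/kg (100 μCi/kg) in 0.5% Tween 80 in Labrafil. One rat was euthanized per time point (0.5, 1, 4, 8, 24, 48 h) and the carcass frozen. 40 µm sagittal sections were phosphor-imaged against [14C]glucose standards and results reported as µg eq/g; LLOQ 0.037 µg eq/g.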

[13] = system: Lung; assay: Biodistribution in female Sprague-Dawley rat lung at 5 mg/kg, po administered as single dose measured after 0.5 hrs; assay type: ADME, organism-based
How it was run: (§4)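 [¹⁴C]Apixaban given by oral gavage at 5 mg/kg (100 μCi/kg) in 0.5% Tween 80 in Labrafil (1.0 mg/mL dosing solution) to rats fasted overnight through 4 h post-dose. One rat per time point; carcass frozen in hexane/dry ice. Quantitative whole-body autoradiography used 40 µm sagittal sections and a phosphor imaging plate calibrated with [¹⁴C]glucose standards (0.001–6.5 μCi/g). Read-out in µg eq apixaban/g; LLOQ 0.037 μg eq/g.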

[14] = system: Harderian gland; assay: Biodistribution in female Sprague-Dawley rat harderian gland at 5 mg/kg, po administered as single dose measured after 0.5 hrs; assay type: ADME, organism-based; how it was run: as §4
[15] = Drug level in lactating Sprague-Dawley rat milk at 5 mg/kg, po administered as single dose after 6 hrs; assay type: ADME, organism-based
[16] = system: Blood; assay: Cmax in female Sprague-Dawley rat blood at 5 mg/kg, po administered as single dose; assay type: ADME, organism-based
How it was run: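 Fasted male, female or pregnant SD rats received a single oral gavage of 5 mg/kg (100 μCi/kg) in 0.5% Tween 80/Labrafil. One rat was killed per time point, up to 168 h (48 h for pregnant). Blood was collected into K3EDTA. Blood radioactivity came from autoradiogram or LSC data, and Cmax was taken from the concentration-time profile.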

[17] = system: Blood; assay: Biodistribution in female Sprague-Dawley rat blood at 5 mg/kg, po administered as single dose measured after 4 hrs; assay type: ADME, organism-based; how it was run: as §4
[18] = system: Rattus norvegicus; assay: Biodistribution in female Sprague-Dawley rat salivary gland at 5 mg/kg, po administered as single dose measured after 1 hr; assay type: ADME, organism-based
How it was run: (§5)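 [14C]apixaban (20 μCi/mL in dosing solution) in 0.5% Tween 80 in Labrafil given by oral gavage to fasted female rats, 206-213 g, at 100 μCi/kg. One rat per time point was euthanized and snap-frozen. Sagittal 40 µm whole-body sections were read by QWBA phosphor imaging against [14C]glucose standards. Results are in µg eq apixaban/g, with LLOQ 0.037 μg eq/g.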

[19] = system: Brain; assay: Biodistribution in pregnant Sprague-Dawley rat brain at 5 mg/kg, po administered as single dose measured after 8 hrs; assay type: ADME, organism-based
[20] = system: Rattus norvegicus; assay: Biodistribution in female Sprague-Dawley rat brown fat at 5 mg/kg, po administered as single dose measured after 1 hr; assay type: ADME, organism-based, Brown adipose tissue; how it was run: as §5
[21] = system: Spleen; assay: Biodistribution in female Sprague-Dawley rat spleen at 5 mg/kg, po administered as single dose measured after 72 hrs; assay type: ADME, organism-based
How it was run: (§6)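 Quantitative whole-body autoradiography was run after a single 5 mg/kg (100 μCi/kg) oral gavage to fasted female or pregnant SD rats, one rat per time point. Carcasses were frozen in hexane/dry ice, and 40 µm sagittal sections were dried at −20°C for at least 48 h. Sections were exposed to a phosphor plate alongside [14C]glucose standards (0.001–6.5 µCi/g). Results are µg eq/g, with LLOQ 0.037 µg eq/g.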

[22] = system: Thymus; assay: Biodistribution in female Sprague-Dawley rat thymus at 5 mg/kg, po administered as single dose measured after 72 hrs; assay type: ADME, organism-based; how it was run: as §6
[23] = system: Liver; assay: Biodistribution in pregnant Sprague-Dawley rat liver at 5 mg/kg, po administered as single dose measured after 0.5 hrs; assay type: ADME, organism-based; how it was run: as §3
[24] = system: Harderian gland; assay: Biodistribution in pregnant Sprague-Dawley rat harderian gland at 5 mg/kg, po administered as single dose measured after 1 hr; assay type: ADME, organism-based

Q: Which Radiolabel recovery [1] does the source give for `COc1ccc(-n2nc(C(N)=O)c3c2C(=O)N(c2ccc(N4CCCC[14C]4=O)cc2)CC3)cc1` here?
A: 0.47 ugequiv/g

Q: What about the Radiolabel recovery [2] of the same molecule?
A: Not detected assumed BLQ

Q: What about the Radiolabel recovery [3] of the same molecule?
A: 0.06 ugequiv/g

Q: And the Radiolabel recovery [4]?
A: < 0.037 ugequiv/g

Q: What about the Radiolabel recovery [5] of the same molecule?
A: Not detected assumed BLQ

Q: And the Radiolabel recovery [6]?
A: 0.7 ugequiv/g

Q: What about the Radiolabel recovery [7] of the same molecule?
A: 0.32 ugequiv/g

Q: What about the Radiolabel recovery [8] of the same molecule?
A: 0.28 ugequiv/g

Q: What about the Radiolabel recovery [9] of the same molecule?
A: 0.21 ugequiv/g

Q: And the Radiolabel recovery [10]?
A: 0.65 ugequiv/g

Q: What about the Radiolabel recovery [11] of the same molecule?
A: Not detected assumed BLQ

Q: What about the Radiolabel recovery [12] of the same molecule?
A: Not sampled as not visualised in autoradiograph

Q: And the Radiolabel recovery [13]?
A: 0.43 ugequiv/g

Q: What about the Radiolabel recovery [14] of the same molecule?
A: 0.4 ugequiv/g

Q: What about the Radiolabel recovery [15] of the same molecule?
A: 8.92 µg/mL

Q: What about the Cmax [16] of the same molecule?
A: 880 ngequiv/g

Q: What about the Radiolabel recovery [17] of the same molecule?
A: 0.35 ugequiv/g

Q: And the Radiolabel recovery [18]?
A: 0.55 ugequiv/g

Q: What about the Radiolabel recovery [19] of the same molecule?
A: < 0.037 ugequiv/g

Q: And the Radiolabel recovery [20]?
A: 0.77 ugequiv/g

Q: And the Radiolabel recovery [21]?
A: Not detected assumed BLQ

Q: And the Radiolabel recovery [22]?
A: Not detected assumed BLQ

Q: What about the Radiolabel recovery [23] of the same molecule?
A: 6.77 ugequiv/g

Q: And the Radiolabel recovery [24]?
A: 1.09 ugequiv/g
